Structures can show the parent of a compound that is named as a salt.
What was measured:
[1] = target: imidazoline I2 receptor; test: Radioligand binding competition, imidazoline I2
[2] = target: Adrenergic α1D (Homo sapiens, UniProt P25100); test: Radioligand competition, adrenergic α1D; assay type: binding
[3] = system: Dopaminergic receptors; test: Radioligand competition, dopaminergic receptors; assay type: binding; conditions: compared to the 5-HT7 receptor
[4] = system: calcium channels of L type; test: Target panel binding, calcium channel L type
[5] = target: H1 receptor (Homo sapiens, UniProt P35367); test: Histamine-induced Ca2+ mobilization in SK-N-SH cells; assay type: cell-based
Outline: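 SK-N-SH cells challenged with 10μM histamine; transient rise in intracellular free Ca2+ recorded as the response, with test compound examined for blockade of this histamine-evoked signal.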

[6] = Stability in aqueous solutions; assay type: physicochemical; conditions: 72 h, room temperature
Outline: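 Test compound was incubated for 72 h at room temperature. Media were distilled water, salt solution at pH 4.0 or pH 7.0, and physiological solution at pH 7.4. Read-out was the fraction of the original concentration remaining.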

[7] = Stability in murine blood plasma; assay type: in vitro ADME, mouse; conditions: 30-min incubation, room temperature
[8] = target: CYP1A2 (Homo sapiens, UniProt P05177); test: Metabolism by recombinant CYP1A2; assay type: in vitro ADME
[9] = target: CYP2C8 (Homo sapiens, UniProt P10632); test: Metabolism by recombinant CYP2C8; assay type: in vitro ADME
[10] = target: CYP2C19 (Homo sapiens, UniProt P33261); test: Metabolism by recombinant CYP2C19; assay type: in vitro ADME
[11] = Pharmacokinetics in dogs; assay type: in vivo, dogs (Beagle); conditions: for Cmax / Tmax / half-life / AUC: Beagle, dog, blood
[12] = system: BALB/c mice; test: Open Field test; assay type: in vivo; conditions: IP; Lorazepam 0.05 mg/kg, AVN-101 0.2 mg/kg
Outline: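 Male BALB/c mice received lorazepam 30 min or test compound 5 min before testing; controls received saline, with at least 8 per group. Time in the central zone was recorded during a 10-min exploration. Comparison with the control group used ANOVA with Fisher LSD.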

[13] = system: male Long Evans rats; test: Geller-Seifter conflict test; assay type: in vivo; conditions: IV, 5 min before test
Outline: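 Male Long Evans rats were food-deprived for 24 h, with at least 5 per group. Test compound was given IV via tail vein 5 min before testing. The test ran two 30-min sessions, unpunished and punished (conflict), with lever presses counted. Results were expressed as relative change versus the vehicle group.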

[14] = system: BALB/c mice; test: Tail suspension test; assay type: in vivo; conditions: AVN-101 0.05 mg/kg IP once daily for 4 days
Outline: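 Test compound dissolved in saline, injected IP into BALB/c mice once daily for 4 days, last injection 5 min before tail suspension; vehicle (saline) controls; fluoxetine and desipramine 15 mg/kg IP as positive controls, last dose 30 min before test. Immobility measured; at least 8 animals per group; Student t-test.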

[15] = system: male BALB/c mice; test: Novel object recognition, MK-801-induced; assay type: in vivo; conditions: 0.2 mg/kg MK-801; memantine 10 mg/kg; SB-742457 0.2 or 1.0 mg/kg
Outline: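 All drugs were dissolved in saline and given IP; control animals received saline vehicle. Each group had at least 8 male BALB/c mice. Read-out was novel object recognition index, reported as mean ± SE.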

[16] = Maximum tolerated dose, 5-day oral; assay type: in vivo, mice; conditions: male, CD1, mouse, in vivo, po
Outline: (§1)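 Male CD1 mice received test compound in sterile water orally at 10, 30 or 60 mg/kg once daily for 5 days (n = 8 per group). Body weight and deaths were recorded daily, followed by a 2-week observation phase. MTD was taken as the highest dose causing neither mortality nor body-weight loss.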

[17] = system: male CD1 mice; test: Maximum tolerated dose, 5-day oral; assay type: in vivo
Outline: as §1

[18] = system: laboratory rabbits; test: 30 days toxicity, rabbits; assay type: in vivo; conditions: 4 mg/kg PO daily
[19] = system: Wistar rats; test: 180 days toxicity, rats; assay type: in vivo
[20] = target: hNav1.5 (Homo sapiens, UniProt Q14524); test: Cardiac channel inhibition, hNav1.5; assay type: cell-based
[21] = system: Monkeys (Macaca mulatta); test: Q-T interval, monkeys; assay type: in vivo; conditions: 1 mg/kg IV; not affected
[22] = Phase I pharmacokinetics, single PO dose; assay type: in vivo, human; conditions: human, blood, po
[23] = Dialysis of diluted rat plasma against rat brain homogenate; assay type: in vitro ADME; conditions: 1μM AVN-101 in 20% plasma vs brain homogenate
Outline: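 A 48-well semi-permeable-membrane dialysis plate was used. Donor chamber held 20% rat plasma diluted in PBS with 1 μM test compound; acceptor chamber held rat brain homogenate. Both chambers were sampled at several time points, and samples were matrix-equilibrated by cross-adding the opposite matrix. Membrane-permeability controls used 20% plasma in both chambers or PBS in both chambers.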

[24] = target: 5-HT1B receptor; conditions: Table 2; cited from earlier work

hNav1.5, sequence (Q14524 whole entry): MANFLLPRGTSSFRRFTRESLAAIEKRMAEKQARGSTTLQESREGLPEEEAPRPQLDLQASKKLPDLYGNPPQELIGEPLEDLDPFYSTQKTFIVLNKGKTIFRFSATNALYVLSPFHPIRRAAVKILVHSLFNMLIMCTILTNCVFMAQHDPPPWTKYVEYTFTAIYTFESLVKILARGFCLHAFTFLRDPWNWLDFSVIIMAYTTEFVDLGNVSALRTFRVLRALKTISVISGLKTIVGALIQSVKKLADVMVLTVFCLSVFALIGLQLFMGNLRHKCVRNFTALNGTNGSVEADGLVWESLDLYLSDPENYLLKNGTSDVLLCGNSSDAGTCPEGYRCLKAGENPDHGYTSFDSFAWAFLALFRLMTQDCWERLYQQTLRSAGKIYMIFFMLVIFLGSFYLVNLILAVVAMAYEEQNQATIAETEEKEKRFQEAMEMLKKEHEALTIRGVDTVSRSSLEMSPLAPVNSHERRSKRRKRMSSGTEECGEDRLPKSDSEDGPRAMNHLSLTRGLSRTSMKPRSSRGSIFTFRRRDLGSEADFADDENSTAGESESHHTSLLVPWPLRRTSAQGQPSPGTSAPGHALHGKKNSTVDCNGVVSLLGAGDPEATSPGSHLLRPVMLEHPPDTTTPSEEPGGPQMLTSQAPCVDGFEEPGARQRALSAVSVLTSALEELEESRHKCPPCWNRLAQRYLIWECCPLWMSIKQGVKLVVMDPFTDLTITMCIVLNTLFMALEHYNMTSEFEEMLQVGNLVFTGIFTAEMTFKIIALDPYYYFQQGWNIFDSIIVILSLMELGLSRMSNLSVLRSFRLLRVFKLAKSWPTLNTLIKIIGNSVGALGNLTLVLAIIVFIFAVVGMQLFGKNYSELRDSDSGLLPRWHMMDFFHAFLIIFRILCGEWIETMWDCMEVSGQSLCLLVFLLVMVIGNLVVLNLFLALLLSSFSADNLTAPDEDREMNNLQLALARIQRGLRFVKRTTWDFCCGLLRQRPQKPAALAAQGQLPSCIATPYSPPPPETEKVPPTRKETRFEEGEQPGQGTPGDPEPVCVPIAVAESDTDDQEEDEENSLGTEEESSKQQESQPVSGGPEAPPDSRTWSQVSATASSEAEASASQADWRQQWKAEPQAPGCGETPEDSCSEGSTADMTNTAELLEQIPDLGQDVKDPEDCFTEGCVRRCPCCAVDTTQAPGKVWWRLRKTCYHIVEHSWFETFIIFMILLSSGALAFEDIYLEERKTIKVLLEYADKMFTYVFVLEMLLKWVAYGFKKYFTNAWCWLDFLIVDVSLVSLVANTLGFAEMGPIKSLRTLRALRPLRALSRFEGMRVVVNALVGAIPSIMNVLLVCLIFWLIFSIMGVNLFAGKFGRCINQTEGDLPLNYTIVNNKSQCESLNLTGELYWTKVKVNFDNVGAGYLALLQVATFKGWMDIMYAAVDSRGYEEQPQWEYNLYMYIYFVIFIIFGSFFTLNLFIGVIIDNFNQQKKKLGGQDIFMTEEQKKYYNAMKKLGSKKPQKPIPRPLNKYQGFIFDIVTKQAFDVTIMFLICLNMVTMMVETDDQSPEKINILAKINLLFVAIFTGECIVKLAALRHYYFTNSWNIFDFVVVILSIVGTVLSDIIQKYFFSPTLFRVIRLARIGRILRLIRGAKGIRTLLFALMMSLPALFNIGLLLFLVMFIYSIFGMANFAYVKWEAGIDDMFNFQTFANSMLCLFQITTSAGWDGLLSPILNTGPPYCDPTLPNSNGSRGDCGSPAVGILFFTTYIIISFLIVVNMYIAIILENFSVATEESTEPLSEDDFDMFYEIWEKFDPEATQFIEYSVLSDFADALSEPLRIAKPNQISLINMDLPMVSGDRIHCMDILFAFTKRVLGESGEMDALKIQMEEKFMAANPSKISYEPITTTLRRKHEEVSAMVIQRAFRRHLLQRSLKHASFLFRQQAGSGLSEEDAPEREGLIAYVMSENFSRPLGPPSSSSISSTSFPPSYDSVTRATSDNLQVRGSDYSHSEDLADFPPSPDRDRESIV
H1 receptor, sequence (P35367 whole entry): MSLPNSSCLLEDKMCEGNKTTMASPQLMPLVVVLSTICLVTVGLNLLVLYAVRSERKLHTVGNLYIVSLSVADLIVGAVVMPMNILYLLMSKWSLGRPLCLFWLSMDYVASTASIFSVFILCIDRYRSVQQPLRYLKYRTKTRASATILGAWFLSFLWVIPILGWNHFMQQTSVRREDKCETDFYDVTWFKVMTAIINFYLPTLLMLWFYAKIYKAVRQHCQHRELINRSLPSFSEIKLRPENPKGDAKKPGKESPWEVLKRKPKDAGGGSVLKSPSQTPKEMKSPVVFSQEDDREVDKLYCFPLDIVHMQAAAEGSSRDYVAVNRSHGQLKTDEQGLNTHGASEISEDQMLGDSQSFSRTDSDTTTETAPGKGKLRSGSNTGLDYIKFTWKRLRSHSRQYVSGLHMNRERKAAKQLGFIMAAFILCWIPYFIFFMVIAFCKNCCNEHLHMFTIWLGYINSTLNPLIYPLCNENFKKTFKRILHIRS
Adrenergic α1D, sequence (P25100 whole entry): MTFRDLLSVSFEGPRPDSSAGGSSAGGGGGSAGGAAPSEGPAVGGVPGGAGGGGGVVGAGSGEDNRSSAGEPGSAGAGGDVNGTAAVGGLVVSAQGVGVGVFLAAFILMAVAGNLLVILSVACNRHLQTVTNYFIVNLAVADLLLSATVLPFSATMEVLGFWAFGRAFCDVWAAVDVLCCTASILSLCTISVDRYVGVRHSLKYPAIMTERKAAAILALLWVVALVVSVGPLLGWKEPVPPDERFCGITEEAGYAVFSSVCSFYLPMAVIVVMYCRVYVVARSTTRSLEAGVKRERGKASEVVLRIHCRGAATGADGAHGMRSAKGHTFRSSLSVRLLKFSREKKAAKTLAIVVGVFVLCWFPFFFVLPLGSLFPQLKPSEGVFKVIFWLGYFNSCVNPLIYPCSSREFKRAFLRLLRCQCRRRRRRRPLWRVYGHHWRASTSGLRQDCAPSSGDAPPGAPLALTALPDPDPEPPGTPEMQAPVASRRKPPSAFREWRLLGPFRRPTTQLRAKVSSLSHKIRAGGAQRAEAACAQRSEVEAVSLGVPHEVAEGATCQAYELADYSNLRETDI
CYP1A2, sequence (P05177 whole entry): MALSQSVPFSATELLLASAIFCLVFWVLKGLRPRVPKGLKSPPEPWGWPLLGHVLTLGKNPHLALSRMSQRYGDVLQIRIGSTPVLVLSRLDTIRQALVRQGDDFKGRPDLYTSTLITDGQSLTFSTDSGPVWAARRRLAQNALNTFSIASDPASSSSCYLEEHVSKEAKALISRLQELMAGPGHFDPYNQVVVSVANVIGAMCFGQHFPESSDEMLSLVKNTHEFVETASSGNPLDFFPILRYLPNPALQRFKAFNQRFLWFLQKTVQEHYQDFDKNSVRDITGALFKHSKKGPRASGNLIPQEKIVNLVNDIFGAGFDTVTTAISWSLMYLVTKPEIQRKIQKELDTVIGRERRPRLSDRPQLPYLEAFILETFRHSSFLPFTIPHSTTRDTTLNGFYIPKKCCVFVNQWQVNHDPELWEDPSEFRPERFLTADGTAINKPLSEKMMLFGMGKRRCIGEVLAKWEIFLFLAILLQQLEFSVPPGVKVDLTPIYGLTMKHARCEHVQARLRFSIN
CYP2C8, sequence (P10632 whole entry): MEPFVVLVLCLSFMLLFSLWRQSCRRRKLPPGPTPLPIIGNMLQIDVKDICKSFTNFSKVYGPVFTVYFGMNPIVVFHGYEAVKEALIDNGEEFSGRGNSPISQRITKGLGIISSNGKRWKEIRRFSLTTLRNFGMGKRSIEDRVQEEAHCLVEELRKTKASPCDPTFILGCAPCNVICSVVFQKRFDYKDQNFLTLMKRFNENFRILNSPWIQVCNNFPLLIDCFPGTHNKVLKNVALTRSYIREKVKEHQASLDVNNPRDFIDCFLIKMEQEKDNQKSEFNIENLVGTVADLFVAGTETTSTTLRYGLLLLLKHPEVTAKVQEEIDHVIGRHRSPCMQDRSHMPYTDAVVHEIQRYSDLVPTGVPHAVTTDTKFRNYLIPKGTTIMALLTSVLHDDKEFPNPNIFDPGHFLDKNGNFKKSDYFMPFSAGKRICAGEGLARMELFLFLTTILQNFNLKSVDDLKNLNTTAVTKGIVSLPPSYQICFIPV
CYP2C19, sequence (P33261 whole entry): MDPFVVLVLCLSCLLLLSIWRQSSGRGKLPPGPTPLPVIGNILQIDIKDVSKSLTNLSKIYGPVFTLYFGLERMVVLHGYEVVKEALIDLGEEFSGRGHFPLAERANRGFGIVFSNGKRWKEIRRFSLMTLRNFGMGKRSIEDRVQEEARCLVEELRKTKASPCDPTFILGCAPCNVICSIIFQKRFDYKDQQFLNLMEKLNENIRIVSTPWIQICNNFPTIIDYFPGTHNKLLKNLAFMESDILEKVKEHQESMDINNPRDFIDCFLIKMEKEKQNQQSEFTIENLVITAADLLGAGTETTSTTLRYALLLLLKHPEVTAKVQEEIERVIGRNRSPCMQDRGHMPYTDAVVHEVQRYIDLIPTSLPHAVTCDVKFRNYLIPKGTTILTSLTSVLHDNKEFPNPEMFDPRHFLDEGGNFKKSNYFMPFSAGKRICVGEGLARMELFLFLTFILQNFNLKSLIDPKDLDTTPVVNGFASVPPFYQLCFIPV

Question: What does the source list for `Cc1ccc2c(c1)c1c(n2CCc2ccccc2)CCN(C)C1` [AVN-101, 2,8-dimethyl-5-penethyl-2,3,4,5-tetra-hydro-1h-pyrido[[4,3-B]]indole hydrochloride]?
Answer: Ki [1]: 179 nM; Ki [2]: 30.2 nM; affinity [3]: very low affinity; binding [4]: does not bind; receptor activation [5]: activated neither H1 nor H2 receptors; blockade of agonist-induced cell response ([5]; 10μM histamine, Ca2+ mobilization): effectively blocked; fraction of original concentration ([6]; distilled water): 97.03%; fraction of original concentration ([6]; physiological solution pH 7.4): 99.38%; fraction of original concentration ([6]; salt solution pH 4.0): 98.05%; fraction of original concentration ([6]; salt solution pH 7.0): 99.95%; residual amount of original compound [7]: 16%; remaining at 0.5 h, 2 µM [8]: 46%; remaining at 0.5 h, 2 µM [9]: 118%; remaining at 0.5 h, 2 µM [10]: 1%; Fabs ([11]; AVN-101 PO 10 mg/kg vs IV 2 mg/kg): 4.6%; Cmax ([11]; iv, 1 mg/kg): 13.7 ng/mL; Tmax ([11]; iv, 1 mg/kg): 0.0167 h; half-life ([11]; iv, 1 mg/kg): 0.348 h; AUC ([11]; iv, 2 mg/kg): 498 ng·h/mL; Cmax ([11]; iv, 2 mg/kg): 3740 ng/mL; Tmax ([11]; iv, 2 mg/kg): 0.0167 h; half-life ([11]; iv, 2 mg/kg): 0.497 h; AUC ([11]; po, 5 mg/kg): 31.6 ng·h/mL; Cmax ([11]; po, 5 mg/kg): 9.1 ng/mL; Tmax ([11]; po, 5 mg/kg): 4 h; AUC ([11]; po, 10 mg/kg): 114 ng·h/mL; Cmax ([11]; po, 10 mg/kg): 23 ng/mL; Tmax ([11]; po, 10 mg/kg): 1 h; half-life ([11]; po, 10 mg/kg): 6.1 h; time spent in the central area [12]: significant anxiolytic effect; activity during unpunished rewards session [13]: no effect observed; activity during punished conflict rewards session ([13]; compared to vehicle): significantly increased; decrease in immobility time [14]: comparable to that observed with either Fluoxetine or Desipramine; effect on deficit in novel object recognition [15]: partially reverse; MTD at 5 days [16]: 10 to 30 mg/kg; mortality ([17]; 30 mg/kg PO once daily for 5 days): 12.5%; mortality ([17]; 60 mg/kg PO once daily for 5 days): 50%; body weight ([17]; 60 mg/kg, starting from the 4th day): statistically significant weight loss; body weight, plasma biochemistry markers, macro- and microscopic observations [18]: No changes; kidney finding, one of 3 males [18]: small infarctions in cortical substance of the kidneys; ovary finding, one of 3 females [18]: ovary hypo function; toxic effects ([19]; 5 mg/kg PO daily): severe hepatotoxic and moderate cardiotoxic effects; toxic effects ([19]; 0.25 and 0.5 mg/kg PO daily): substantially less noticeable; IC50 [20]: 2400 nM; inhibition at 31.6 µM ([20]; read-out: % Inhibition at 31.6μM): 97%; QT interval [21]: 0.22 ± 0.04 s; heart rate [21]: ca. 175 beats/min; AUC ([22]; 2 mg): 0.0946 ± 0.0268 ng·h/mL; Cmax ([22]; 2 mg): 0.00579 ± 0.0029 ng/mL; half-life ([22]; 2 mg): 14.1 ± 10.2 h; AUC ([22]; 4 mg): 0.211 ± 0.0862 ng·h/mL; half-life ([22]; 4 mg): 8.15 ± 2.23 h; AUC ([22]; 10 mg): 0.462 ± 0.207 ng·h/mL; Cmax ([22]; 10 mg): 0.0537 ± 0.0318 ng/mL; half-life ([22]; 10 mg): 10.2 ± 2.55 h; AUC ([22]; 20 mg): 0.843 ± 0.333 ng·h/mL; Cmax ([22]; 20 mg): 0.0841 ± 0.0462 ng/mL; half-life ([22]; 20 mg): 8.18 ± 2.09 h; Tmax ([22]; male): ~1 h; half-life ([22]; male): 8 to 14 h; concentration in brain-containing chamber vs plasma chamber [23]: never exceeds that of the plasma chamber; Ki [24]: 720 nM

From article PMC4969713 (Journal of Alzheimer's Disease, 2016)
